Measured values of several laboratories.
Protocols differ between the studies behind these lines.
murD: UDP-N-acetylmuramoylalanine--D-glutamate ligase (murD, Escherichia coli K-12, UniProt P14900)
BRD4 BD1: Bromodomain-containing protein 4, BD1 (BRD4, Homo sapiens, UniProt O60885)
HDAC8: Histone deacetylase 8 (HDAC8, Homo sapiens, UniProt Q9BY41)
KAT2B: Histone acetyltransferase KAT2B (KAT2B, Homo sapiens, UniProt Q92831)

SMILES	target	observed	mode	technique	concentration	measurement	result
CCCOc1ccc(OC)c(F)c1C(=O)c1ccc(C(=O)N[C@@H]2CNC[C@H]2NC(=O)c2ccc3[nH]ncc3c2)cc1	cGMP-dependent protein kinase 1 (PRKG1, Homo sapiens, UniProt Q13976)	enzyme activity	inhibitor	–	50 nM	remaining activity	22%
N#Cc1ccc(COc2ccccc2C=NNS(=O)(=O)c2ccccc2[N+](=O)[O-])cc1	murD	enzyme activity	inhibitor	absorbance	100 µM	remaining activity	86%
Oc1ccc(-c2nc(-c3ccncc3)c(-c3ccc(F)cc3)[nH]2)cc1	BRD4 BD1	thermal stability	–	DSF	10 µM	ΔTm	0.55 °C
O=[N+]([O-])c1cccc(S(=O)(=O)Oc2ccccc2C=NNS(=O)(=O)c2ccc3ccccc3c2)c1	murD	enzyme activity	inhibitor	absorbance	50 µM	remaining activity	70%
Nc1ncnc2c1ncn2[C@@H]1O[C@H](CO)[C@@H](O)[C@H]1O	HDAC8	enzyme activity	inhibitor	–	10 µM	inhibition	-15.9%
Cc1cnc(Nc2ccc(OCCN3CCCC3)cc2)nc1Nc1cccc(S(=O)(=O)NC(C)(C)C)c1	Bromodomain-containing protein 4, BD2 (BRD4, Homo sapiens, UniProt O60885)	thermal stability	–	DSF	10 µM	ΔTm	3.11 °C
O=c1c(O)c(-c2ccc(O)c(O)c2)oc2cc(O)cc(O)c12	HDAC8	enzyme activity	inhibitor	–	10 µM	inhibition	68%
O=C(Nc1ccc(C=NNS(=O)(=O)c2ccc3ccccc3c2)cc1)c1ccccc1	murD	enzyme activity	inhibitor	absorbance	100 µM	remaining activity	56%
CC(C)[C@@H]1NC(=O)[C@@H]2CCCN2C(=O)[C@H](Cc2ccccc2)NC(=O)CSC[C@@H](C(=O)N[C@@H](Cc2ccc(O)cc2)C(N)=O)NC(=O)[C@H](Cc2c[nH]c3ccccc23)NC(=O)[C@H](CCCCN)NC(=O)[C@H](Cc2ccccc2)N(C)C(=O)[C@H](Cc2ccccc2)NC1=O	BRD4 BD1	thermal stability	–	DSF	50 µM	ΔTm	-0.52 °C
C[S+]([O-])c1ccc(-c2nc(-c3ccncc3)c(-c3ccc(F)cc3)[nH]2)cc1 (centres unmarked)	Tyrosine-protein kinase BAZ1B (BAZ1B, Homo sapiens, UniProt Q9UIG0)	thermal stability	–	DSF	10 µM	ΔTm	0.29 °C
NS(=O)(=O)c1ccc(Nc2nc(-c3ccc(F)cc3)c3ccccc3n2)cc1	KAT2B	binding	–	competition with immobilised ligand	1 µM	remaining binding	80%
Cc1ccc(C(=O)Nc2ccc(CN3CCN(C)CC3)c(C(F)(F)F)c2)cc1C#Cc1cnc2cccnn12	Cyclin-dependent kinase 11B (CDK11B, Homo sapiens, UniProt P21127)	enzyme activity	–	–	23.5 nM	remaining activity	79%
Cn1nnc2ccc(NC(=O)c3cccc(C(=O)O)c3)cc21	BRD4 BD1	thermal stability	–	DSF	100 µM	ΔTm	2.8 °C
N#Cc1ccc(COc2ccccc2C=NNS(=O)(=O)c2cccc([N+](=O)[O-])c2)cc1	murD	enzyme activity	inhibitor	absorbance	100 µM	remaining activity	74%
Cc1cc2c(cc1N1C(=O)c3cccc4c(Cl)ccc(c34)C1=O)n(C)c(=O)n2C	KAT2B	thermal stability	–	DSF	10 µM	ΔTm	0.5 °C
O=[N+]([O-])c1cccc(COc2ccccc2C=NNS(=O)(=O)c2ccc3ccccc3c2)c1	murD	enzyme activity	inhibitor	absorbance	50 µM	remaining activity	70%
Nc1ncnc2occ(-c3ccc(NC(=O)Nc4cc(C(F)(F)F)ccc4F)cc3)c12	Mitogen-activated protein kinase kinase kinase 4 (MAP3K4, Homo sapiens, UniProt Q9Y6R4)	cell-free assay	inhibitor	–	20 µM	remaining signal	1.6%
